Results taken from ChEMBL document CHEMBL4190361, “Discovery of New Selenoureido Analogues of 4-(4-Fluorophenylureido)benzenesulfonamide as Carbonic Anhydrase Inhibitors” (ACS Med Chem Lett, 2017).
Activity calls are given as the source filed them. The calls are words filed in the database; no cut-off is given here.

How the values were obtained:
[1] = target: Carbonic anhydrase 9 (Homo sapiens, UniProt Q16790)
[2] = tested on: MDA-MB-231; assay: Cytotoxicity against human MDA-MB-231 cells assessed as reduction in cell viability at 300 uM after 48 hrs under normoxic condition by MTT assay; assay type: functional, cell-based
Outline: (§1)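 Cells plated at 1 × 10^4/well and exposed to test agents at 30, 100 and 300 μM for 48 h, in normoxia (20% O2) or hypoxia (0.1% O2). Viability is expressed relative to untreated control set at 100%, as mean ± SEM of three experiments.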

[3] = tested on: MDA-MB-231; assay: Cytotoxicity against human MDA-MB-231 cells assessed as reduction in cell viability at 30 to 100 uM after 48 hrs under hypoxic condition by MTT assay; assay type: functional, cell-based
Outline: as §1

[4] = tested on: HT-29; assay: Cytotoxicity against human HT-29 cells assessed as reduction in cell viability at 30 to 300 uM after 48 hrs under hypoxic condition by MTT assay; assay type: functional, cell-based
Outline: as §1

[5] = tested on: PC-3; assay: Cytotoxicity against human PC3 cells assessed as reduction in cell viability at 30 to 300 uM after 48 hrs under normoxic condition by MTT assay; assay type: functional, cell-based
Outline: as §1

[6] = tested on: PC-3; assay: Cytotoxicity against human PC3 cells assessed as reduction in cell viability at 30 to 300 uM after 48 hrs under hypoxic condition by MTT assay; assay type: functional, cell-based
Outline: as §1

[7] = tested on: HT-29; assay: Cytotoxicity against human HT-29 cells assessed as reduction in cell viability at 30 to 300 uM after 48 hrs under normoxic condition by MTT assay; assay type: functional, cell-based
Outline: as §1

[8] = tested on: MDA-MB-231; assay: Cytotoxicity against human MDA-MB-231 cells assessed as reduction in cell viability at 30 to 100 uM after 48 hrs under normoxic condition by MTT assay; assay type: functional, cell-based
Outline: as §1

[9] = tested on: MDA-MB-231; assay: Cytotoxicity against human MDA-MB-231 cells assessed as reduction in cell viability at 300 uM after 48 hrs under hypoxic condition by MTT assay; assay type: functional, cell-based
Outline: as §1

[10] = Gpx-like activity of the compound assessed as GSH-mediated H2O2 reduction by measuring NADPH consumption measured within 100 secs by UV spectroscopic analysis; assay type: functional
Outline: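 NADPH-coupled GPx assay with GSH as substrate and H2O2 as oxidant, with glutathione reductase. Initial conditions: NADPH 0.6 mM, GSH 2.0 mM, H2O2 5 mM, GR 8 units/mL, catalyst 0.2 mM, pH 7.4 phosphate buffer, room temperature. Read-out is the absorbance decrease at 340 nm from NADPH consumption. Mean ± SD of three experiments.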

[11] = Gpx-like activity of the compound assessed as H2O2 reduction by measuring DTT oxidation measured within 35 mins by 1H-NMR analysis; assay type: functional
Outline: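 Oxidation of reduced DTT followed by 1H NMR, with DTTred and DTTox populations taken from signal integration. Catalyst loading 10%. Control run without catalyst, with (PhSe)2 as a standard comparator. T50 is the time to halve the initial DTTred. Mean ± SD of three separate experiments.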

[12] = tested on: MDA-MB-231; assay: Cytotoxicity against human MDA-MB-231 cells assessed as reduction in cell viability at 30 uM after 48 hrs under normoxic condition by MTT assay; assay type: functional, cell-based
Outline: as §1

[13] = tested on: PC-3; assay: Cytotoxicity against human PC3 cells assessed as reduction in cell viability at 300 uM after 48 hrs under normoxic condition by MTT assay; assay type: functional, cell-based
Outline: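 PC3 human prostate cancer cells seeded at 1 × 10^4/well and exposed for 48 h under normoxia (20% O2). The same run also used hypoxia (0.1% O2). Compounds tested at 30, 100 and 300 μM. Viability is expressed relative to untreated control set at 100%. Mean ± SEM of three experiments.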

**Q.** For `NS(=O)(=O)c1cccc(NC(=[Se])Nc2ccccc2)c1`, which Ki [1] is on record?
**A.** 330 nM

**Q.** For `NS(=O)(=O)c1cccc(NC(=[Se])Nc2ccc(F)cc2)c1`, which Ki [1] is on record?
**A.** 97.8 nM

**Q.** For `NS(=O)(=O)c1ccc(CCNC(=[Se])Nc2ccc(I)cc2)cc1`, which Activity [2] is on record?
**A.** inactive

**Q.** And the Activity [3]?
**A.** inactive

**Q.** And the Ki [1]?
**A.** 54.9 nM

**Q.** What about the Activity [4] of the same compound?
**A.** inactive

**Q.** What about the Activity [5] of the same compound?
**A.** inactive

**Q.** What about the Activity [6] of the same compound?
**A.** inactive

**Q.** What about the Activity [7] of the same compound?
**A.** inactive

**Q.** What about the Activity [8] of the same compound?
**A.** inactive

**Q.** What about the Activity [9] of the same compound?
**A.** inactive

**Q.** With `NS(=O)(=O)c1ccc(CCNC(=[Se])Nc2ccccc2F)cc1` as the compound, how does the Activity [2] read?
**A.** Active

**Q.** What about the Activity [3] of the same compound?
**A.** inactive

**Q.** And the Ki [1]?
**A.** 8.7 nM

**Q.** What about the Activity [4] of the same compound?
**A.** inactive

**Q.** And the Activity [5]?
**A.** Active

**Q.** And the Activity [6]?
**A.** Active

**Q.** And the Activity [7]?
**A.** inactive

**Q.** And the Activity [8]?
**A.** inactive

**Q.** What about the Activity [9] of the same compound?
**A.** Active

**Q.** With `NS(=O)(=O)c1ccc(NC(=[Se])Nc2cccc(C(F)(F)F)c2)cc1` as the compound, how does the Ki [1] read?
**A.** 15.9 nM

**Q.** For `NS(=O)(=O)c1ccc(CCNC(=[Se])Nc2cccc(C(F)(F)F)c2)cc1`, which Ki [1] is on record?
**A.** 5.8 nM

**Q.** With `NS(=O)(=O)c1ccc(NC(=S)Nc2ccc(F)cc2)cc1` as the compound, how does the Ki [1] read?
**A.** 32.1 nM

**Q.** And the Activity [10]?
**A.** inactive

**Q.** And the Activity [11]?
**A.** inactive

**Q.** For `NS(=O)(=O)c1ccc(NC(=[Se])Nc2ccccc2F)cc1`, which Ki [1] is on record?
**A.** 5.8 nM

**Q.** Which Ki [1] does the source give for `NS(=O)(=O)c1ccc(NC(=[Se])Nc2ccc(F)cc2)cc1` here?
**A.** 63 nM

**Q.** And the Activity [4]?
**A.** inactive

**Q.** What about the Activity [10] of the same compound?
**A.** Active

**Q.** What about the Activity [5] of the same compound?
**A.** Active

**Q.** And the Activity [11]?
**A.** Active

**Q.** What about the Activity [6] of the same compound?
**A.** Active

**Q.** And the Activity [7]?
**A.** inactive

**Q.** And the Activity [12]?
**A.** Active

**Q.** With `NS(=O)(=O)c1ccc(CCNC(=[Se])Nc2ccccc2)cc1` as the compound, how does the Ki [1] read?
**A.** 5.3 nM

**Q.** For `NS(=O)(=O)c1ccc(NC(=[Se])Nc2ccccc2)cc1`, which Ki [1] is on record?
**A.** 78.9 nM

**Q.** For `NS(=O)(=O)c1ccc(NC(=[Se])Nc2ccccc2Cl)cc1`, which Ki [1] is on record?
**A.** 3.9 nM

**Q.** With `COc1ccccc1NC(=[Se])NCCc1ccc(S(N)(=O)=O)cc1` as the compound, how does the Ki [1] read?
**A.** 3.1 nM

**Q.** Which Activity [13] does the source give for `NS(=O)(=O)c1ccc(NC(=O)Nc2ccc(F)cc2)cc1` here?
**A.** Active

**Q.** And the Activity [4]?
**A.** Active

**Q.** And the Activity [10]?
**A.** inactive

**Q.** What about the Activity [11] of the same compound?
**A.** inactive

**Q.** And the Activity [7]?
**A.** Active

**Q.** What about the Activity [12] of the same compound?
**A.** Active

**Q.** With `NS(=O)(=O)c1ccc(CCNC(=[Se])Nc2ccccc2Cl)cc1` as the compound, how does the Ki [1] read?
**A.** 4.8 nM

**Q.** For `NS(=O)(=O)c1ccc(CCNC(=[Se])Nc2ccc3ccccc3c2)cc1`, which Ki [1] is on record?
**A.** 93.1 nM

**Q.** For `NS(=O)(=O)c1ccc(CCNC(=[Se])Nc2ccc(Br)cc2)cc1`, which Ki [1] is on record?
**A.** 4.8 nM
